Experimental data pooled from the literature.
Each line is one published result; the experiments were not run side by side.
Target: Insulin receptor-related protein (INSRR, Homo sapiens, UniProt P14616)

COc1ncccc1-c1cnn2ccc(N3CCN(C(=O)OC(C)C)CC3)nc12
remaining binding (binding, competition with immobilised ligand; 1 µM): 96%

Cc1nn(C)cc1-c1nc2c(N3CCN(Cc4ccc(Cl)cc4)CC3)c(Cl)cnc2[nH]1
remaining binding (binding, competition with immobilised ligand; 1 µM): 100%

COc1cc(Nc2ncc(F)c(Nc3ccc4c(n3)NC(=O)C(C)(C)O4)n2)cc(OC)c1OC
inhibition (binding, competition with immobilised ligand; 10 µM): 53%

O=c1[nH]c2ccccc2n1C1CCN(Cc2ccc(-c3[nH]c4cc5ncnc5cc4nc3-c3ccccc3)cc2)CC1
remaining signal (cell-free assay; 0.5 µM): 101%

Cn1cncc1[C@](O)(COc1ccc(C#N)cc1-c1ccc(OC(F)(F)F)cc1)c1ccc(C#N)cc1
remaining binding (cell-free assay, competition with immobilised ligand; 1 µM): 93%

Nc1ncc(-c2nc(N3CCOCC3)nc(N3CCOCC3)n2)c(C(F)F)n1
remaining binding (binding, competition with immobilised ligand; 10 µM): 80%

C#Cc1n[nH]c2c(-c3cn([C@@H](C)c4ccccc4)c(=O)[nH]c3=O)cc(F)cc12
inhibition (enzyme activity, inhibitor; 0.1 µM): 6.9%

Cn1cc(-c2cccc(N3CCc4c(sc5c4CC(C)(C)C5)C3=O)c2CO)cc(Nc2ccncn2)c1=O
inhibition (enzyme activity, inhibitor; 1 µM): 2%

CC(C)(C)c1cc(C=C(C#N)C#N)cc(Br)c1O
remaining activity (enzyme activity, inhibitor; 0.5 µM): 103%

Cn1cc(-c2cc(F)cc(N3CCn4c(cc5c4CCCC5)C3=O)c2CO)cc(Nc2ccc(N3CCN(C4COC4)CC3)cn2)c1=O
inhibition (enzyme activity, inhibitor; 0.1 µM): 15%

C#Cc1n[nH]c2c(-c3cn(C(C)c4ccccn4)c(=O)[nH]c3=O)cc(F)cc12 (centres unmarked)
inhibition (enzyme activity, inhibitor; 1 µM): 0.7%
